RGS4 inh: human RGS4 inhibition | HEK293 M3R/RGS4 inducible, Fluo-4 calcium flux; hits give high values; triggered by carbachol at its EC20 | B-score at 10 µM | actives 0.45% (n = 310,000) | AID 463165;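 active = B-score, a plate-corrected calcium signal, over three deviations above library mean, with baseline fluorescence within five deviations of library mean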;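 also: RGS4 expression induced by doxycycline in cells with stable M3 receptor; B-score is computed from the integrated fluorescence ratio over baseline after carbachol; higher B-score means a larger calcium signal and so more RGS4 inhibition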
Target sequence (P49798 whole entry, looked up): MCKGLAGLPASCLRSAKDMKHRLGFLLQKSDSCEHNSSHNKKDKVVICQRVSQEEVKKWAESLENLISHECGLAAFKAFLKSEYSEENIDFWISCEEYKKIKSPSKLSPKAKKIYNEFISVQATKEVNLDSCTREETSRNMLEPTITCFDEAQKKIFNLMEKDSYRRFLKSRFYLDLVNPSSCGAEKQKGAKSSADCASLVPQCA
MrgX1 antagonist: antagonists of human MrgX1 receptor. Q96LB2. MRGX1-HEK293 calcium flux, Fluo-4, BAM8-22 antagonism; hits give low values. B-score at 10 µM. actives 1.3% (n = 310,000). AID 588676;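 active = calcium-response B-score plate-corrected more than 3 library SD below zero, starting fluorescence within 5 deviations, no agonist response on first addition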;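 also: peak minus trough fluorescence over baseline after final BAM8-22 challenge near maximal dose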
Target sequence (Q96LB2 whole entry, looked up): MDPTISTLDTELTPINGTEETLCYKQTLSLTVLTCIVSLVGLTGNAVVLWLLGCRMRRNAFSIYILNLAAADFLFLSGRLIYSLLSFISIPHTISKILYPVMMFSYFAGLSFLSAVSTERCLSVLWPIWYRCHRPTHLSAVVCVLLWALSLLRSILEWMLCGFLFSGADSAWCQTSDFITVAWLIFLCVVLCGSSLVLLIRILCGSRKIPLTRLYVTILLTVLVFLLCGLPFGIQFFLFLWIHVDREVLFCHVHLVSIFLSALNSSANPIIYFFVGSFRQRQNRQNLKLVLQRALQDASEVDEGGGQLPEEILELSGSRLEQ
MrgX1 ag: agonists of human MrgX1 receptor. B-score at 10 µM. MrgX1-HEK293 cells, Fluo-4 calcium fluorescence, agonist mode; hits give high values. actives 0.44% (n = 310,000). Q96LB2;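 active = calcium response B-score plate-corrected fluorescence ratio at least 3 library SD, with starting fluorescence B-score inside 5 SD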
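Test system: HEK293 cells stably expressing human MrgX1 receptor; amount: 15,000 cells per well; doses: compound delivered in addition one of three; times: overnight plating before 1 h dye loading; detection: Fluo-4 NW calcium-flux fluorescence, kinetic read; read-out basis: B-scored fluorescence response ratio; controls: positive and negative controls per plate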
MrgX1 allo act: human MrgX1 positive allosteric modulation, primary screen. Q96LB2. MrgX1-HEK293, Fluo-4 calcium flux, FDSS; hits give high values. B-score at 10 µM. actives 0.63% (n = 310,000). AID 588675;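 active = plate-corrected calcium response at least 3 library SD above typical, normal starting fluorescence, not activating the receptor alone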;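 also: compound read alongside a low EC10 to EC30 dose of BAM8-22 agonist; peak minus trough fluorescence over baseline measured at the second addition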
RGS4 act: potentiators or activators of RGS4; B-score at 10 µM; HEK293 M3R/inducible RGS4, carbachol calcium flux Fluo4; hits give low values; actives 0.92% (n = 310,000); AID 463111;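 active = B-score of the integrated calcium signal more than 4 SD below the library mean, with starting fluorescence not abnormally high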;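 also: negative B-score means reduced calcium response which marks RGS4 activation or potentiation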
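Test system: HEK293 cells with stable M3R and inducible RGS4; also added: carbachol at ECmax as muscarinic agonist stimulus; schedule: dye loading 30 min 37 °C, buffer rest 30 min RT; technique: kinetic calcium fluorescence imaging with Fluo4-AM dye, 2 µM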
RGS4 activ val: confirmation of RGS4 activators; shares compounds with RGS4 act; HEK293 M3R/RGS4 inducible, carbachol calcium flux Fluo4; inhibition, % at 10 µM; actives 89% (n = 1,100);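 active = inhibition above 3 SD of the buffer control wells, cut at about 41% in these data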;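 also: signal is the integrated peak-minus-minimum Fluo4 fluorescence over baseline ratio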
RGS4 act ctr: activity in cells without induced RGS4 expression; shares compounds with RGS4 act; HEK293 M3R non-induced RGS4, Fluo4 calcium flux; after carbachol challenge at its EC90; inhibition, % at 10 µM; actives 82% (n = 1,100);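 active = inhibition exceeding 3 SD of buffer-only control wells, cut at about 26% in these data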;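 also: percent drop in integrated peak-minus-baseline over baseline Fluo4 ratio after carbachol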
RGS4 inh valid: validation of RGS4 inhibitors | shares compounds with RGS4 inh | HEK293 M3R/RGS4, carbachol calcium Fluo-4 fluorescence; carbachol added at its EC20; 0 = buffer wells, 100 = carbachol control | calcium response, % at 10 µM | actives 65% (n = 1,700);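 active = duplicate-averaged calcium response above the buffer-only control mean plus 5 SD of those controls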;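 also: integrated fluorescence ratio F max minus min over baseline F0; higher response in RGS4-induced cells means RGS4 inhibition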
M3R Ca ctr: counter-screen for RGS4 inhibitors: effect in non-induced cells. shares compounds with RGS4 inh. AID 493000. HEK293 M3R non-induced, carbachol calcium Fluo-4; submaximal (EC20) carbachol stimulus; buffer wells 0%, carbachol control wells 100%. actives 20% (n = 1,900). activity (percent), % at 10 µM; call rule not given here;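 also: RGS4 induction absent so cells express M3R without RGS4; higher means more calcium signal and flags a non-specific hit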
M3R basal Ca ctr: signal in non-induced cells without carbachol, RGS4 inhibitor counter-screen; shares compounds with RGS4 inh; HEK293 M3R/RGS4 non-induced, Fluo-4 calcium, no carbachol; normalised: buffer wells 0%, carbachol wells 100%; calcium response (agonist-mode artifact), % at 10 µM; actives 22% (n = 1,900); AID 493001;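 active = duplicate-averaged calcium rise in uninduced cells above buffer wells' mean plus 5 SD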
MrgX1 ag reconf: confirmation of human MrgX1 receptor agonists | activation, % at 10 µM | actives 78% (n = 600) | MrgX1-HEK293, Fluo-4 calcium fluorescence, FDSS | shares compounds with MrgX1 ag;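 active = calcium signal rise, corrected for plate position, at least 3 library SD high, with starting brightness within 5 such deviations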
HEK293 Ca flux: MrgX1 antagonist counter-screen hit in parental HEK293 cells. shares compounds with MrgX1 antagonist. Fluo-4 calcium fluorescence, FDSS. fluorescence ratio F(max-min)/F0 at 10 µM. actives 2% (n = 4,000). AID 624111;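 active = duplicate-averaged calcium fluorescence ratio at least three times the standard deviation of buffer wells, a nonspecific response in parental cells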
HEK293 Ca counter: counter-screen for MrgX1 allosteric activators: effect in parental HEK293 cells; shares compounds with MrgX1 antagonist; parental HEK293 calcium flux, Fluo-4 fluorescence ratio; hits give high values; fluorescence ratio F(max-min)/F0 at 10 µM; actives 0.4% (n = 4,000);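 active = calcium fluorescence ratio, averaged over duplicates, at least 3 SD of the buffer-well ratio, meaning a nonspecific response in receptor-free cells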;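 also: untransfected parental HEK293 lacking MrgX1 used as counterscreen for MrgX1 allosteric activators; fluorescence change taken during the second addition on a kinetic imager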
HEK293 Ca cntr2: counter-screen for MrgX1 activators: effect in parental HEK293 cells; shares compounds with MrgX1 antagonist; Fluo-4 calcium fluorescence (FDSS); hits give high values; fluorescence ratio F(max-min)/F0 at 10 µM; actives 8.7% (n = 4,000); AID 624115;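 active = calcium fluorescence ratio at least three times the spread of buffer wells, meaning a non-specific response in parental cells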
Of the large screens only hits and unclear results are named; the others gave an inactive call (follow-up assays come after a bar, where shown). An excerpt weighted towards active compounds, which were near 3.5% of everything screened.

C/C(=C\c1ccc(N(C)C)cc1)[N+](=O)[O-]	RGS4 inh 7.61 | RGS4 inh valid 23.5% | M3R Ca ctr 62.5% | M3R basal Ca ctr 14.5%
Cc1ccc(/C=C2\C(=O)NC(=S)N(c3cccc(F)c3)C2=O)o1	RGS4 inh 15.7 | RGS4 inh valid 34.5% | M3R Ca ctr inactive | M3R basal Ca ctr inactive
CN1CCN2c3ccc(N)cc3CC3(C(=O)NC(=O)NC3=O)C2C1 (stereo not drawn)	none (no result: MrgX1 antagonist, MrgX1 ag, MrgX1 allo act)
O=C(N/N=C/c1c(O)n(Cc2ccccc2)c(=O)[nH]c1=O)c1ccncc1	none | M3R Ca ctr 34.5% | M3R basal Ca ctr inactive
CN(C)c1ccc(/C=C/[N+](=O)[O-])cc1	RGS4 inh 19.2 | RGS4 inh valid 54.0% | M3R Ca ctr inactive | M3R basal Ca ctr 75.5%
C=CCN1C(=O)/C(=C/c2ccc(Br)s2)C(=O)NC1=S	RGS4 inh 10.8, MrgX1 antagonist -5.62 | RGS4 inh valid 5.0% | M3R Ca ctr inactive | M3R basal Ca ctr inactive
O=C(COc1ccc(Cl)cc1)NCCc1cnc[nH]1	none
C=CCN1C(=O)/C(=C/c2ccc3c(c2)CCCN3CCC)C(=O)NC1=S	none
COc1cccc(OCC(=O)N2CCN(C)CC2)c1	none
O=C(c1ccc(Cl)cc1)C1CCCN(Cc2cccc3ncccc23)C1 (stereo not drawn)	none
CCOc1cc2c(cc1OCC)-n1cccc1C(c1ccc(C)cc1C)NC2 (stereo not drawn)	none
CCn1c(O)c(C(c2ccccn2)c2c(O)n(CC)c(=S)[nH]c2=O)c(=O)[nH]c1=S	none
Cc1ccccc1NP(=O)(Oc1ccccc1F)Oc1ccccc1F	RGS4 act -7.53 | RGS4 inh valid inactive | M3R Ca ctr inactive | M3R basal Ca ctr inactive
C/C(=N\N1CCCCCC1)c1c(O)n(-c2ccc(C)cc2)c(=O)[nH]c1=O	none
COc1ccccc1NC1(C#N)CCCCC1	none
O=C1NC(=O)C(=Cc2ccc(-c3ccc(Cl)cc3)o2)C(=O)N1	RGS4 inh 14 | RGS4 inh valid 16.0% | M3R Ca ctr inactive | M3R basal Ca ctr 8.5%
O=C(N/N=C/c1c(O)n(Cc2ccc(F)cc2)c(=O)[nH]c1=O)c1ccccc1	none | M3R Ca ctr inactive | M3R basal Ca ctr inactive
COc1ccc(N2C(=O)/C(=C/c3ccc(C)o3)C(=O)NC2=S)cc1	none (no result: MrgX1 antagonist, MrgX1 ag, MrgX1 allo act) | M3R Ca ctr 33.0% | M3R basal Ca ctr 12.0%
CN1C(=O)/C(=C/c2ccc(Cl)s2)C(=O)NC1=S	RGS4 inh 9.92 | RGS4 inh valid 5.5% | M3R Ca ctr inactive | M3R basal Ca ctr inactive
C[n+]1c(-c2ccccc2)cc(-c2ccc(O)cc2)cc1-c1ccccc1	none
N[C@@H](Cc1cc(Br)c(O)c(Br)c1)C(=O)O	RGS4 inh 6.7 | RGS4 inh valid 11.5% | M3R Ca ctr inactive | M3R basal Ca ctr inactive
CCCCn1c(=O)c(C(=O)Nc2ncccc2C)c(O)c2ccccc21	MrgX1 ag 35.1, RGS4 act -9.48 | RGS4 activ val 66.5 | RGS4 act ctr 40.8 | MrgX1 ag reconf inactive | HEK293 Ca flux inactive | HEK293 Ca counter inactive | HEK293 Ca cntr2 inactive
COc1cc(/C=C/[N+](=O)[O-])ccc1OC(=O)c1cccnc1	RGS4 inh 48.6 | RGS4 inh valid 113.0% | M3R Ca ctr 45.0% | M3R basal Ca ctr 26.5%
O=C(CN1CCCCC1)c1ccc(F)cc1	none
O=C1NC(=O)C(=Cc2ccc(-c3ccc(F)cc3O)o2)C(=O)N1	RGS4 inh 39.5 | RGS4 inh valid 73.5% | M3R Ca ctr 31.5% | M3R basal Ca ctr 10.0%
CCN(CC)C(=O)Cn1cc(/C=C2\C(=O)NC(=O)N(c3ccccc3F)C2=O)c2ccccc21	RGS4 inh 6.59, MrgX1 ag 26.8 | RGS4 inh valid 37.5% | M3R Ca ctr inactive | M3R basal Ca ctr 429.5%
CCN(CC)c1ccc(C=C2C(=O)NC(=S)NC2=O)cc1	RGS4 inh 36.3 | RGS4 inh valid 56.0% | M3R Ca ctr 29.5% | M3R basal Ca ctr inactive
COc1ccc(NP(=O)(Oc2ccc(Cl)cc2)Oc2ccc(Cl)cc2)cc1OC	RGS4 inh 11.6 | RGS4 inh valid 42.5% | M3R Ca ctr inactive | M3R basal Ca ctr inactive
COC(=O)c1ccc(CN2CCSC2=N)cc1	none
CCOc1cc(C2C(C#N)=C(N)Oc3c2c(=O)oc2ccccc32)ccc1OC(=O)c1cccs1 (stereo not drawn)	none
Cc1cc(C(=O)C[N+]23CCN(CC2)CC3)c(C)n1-c1ccc(Br)cc1	none
O=C1NC(=O)C(=Cc2coc3ccc(O)cc3c2=O)C(=O)N1	RGS4 inh 5.3 | RGS4 inh valid 8.5% | M3R Ca ctr inactive | M3R basal Ca ctr inactive
Cc1ccc(Cn2cc(C=O)c(-c3ccc(C)cc3)n2)cc1	none
O=C1NC(=S)N(c2ccccc2)C(=O)/C1=C/c1ccco1	none
O=C1NC(=O)N(Cc2ccc(F)cc2)C(=O)/C1=C/c1cccs1	RGS4 inh 30.2 | RGS4 inh valid 15.0% | M3R Ca ctr inactive | M3R basal Ca ctr inactive
Cc1ccc(/C=C2\C(=O)NC(=O)N(CCc3ccc(F)cc3)C2=O)o1	none | M3R Ca ctr inactive | M3R basal Ca ctr 8.5%

High-throughput results (PubChem BioAssay)
